Measurements: ChEMBL document CHEMBL1137010, “Improved peptide prodrugs of 5-ALA for PDT: rationalization of cellular accumulation and protoporphyrin IX production by direct determination of cellular prodrug uptake and prodrug metabolization” (J Med Chem, 2009)
Calls of active or inactive are those of the source. The calls are words filed in the database; no cut-off is given here.

Experiments:
[1] = Chromatographic hydrophobicity index in methanol solution under isocratic conditions at pH 6.8; assay type: physicochemical
Summary of the method: (§1)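 RP-HPLC on a C18 column at 35 °C, 0.7 mL/min. Mobile phase was CH3CN or CH3OH with 50 mM aq ammonium formate (pH 6.8). […], with t0 from uracil and tR measured in duplicate. Six isocratic compositions were chosen so that −1.5 < log k < 0.6, and the index was derived from the linear log k versus organic-fraction relation.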

[2] = Chromatographic hydrophobicity index in acetonitrile solution under isocratic conditions at pH 6.8; assay type: physicochemical; summary of the method: as §1
PAM212 [3] = assay: Phototoxicity against mouse PAM212 cells assessed as cell viability at 0.1 mM after 4 hrs irradiated with 2.5 J/cm2 blue light by MTT assay relative to control; assay type: functional; conditions: PAM212, light or radiation study, read-out: Activity
Summary of the method: (§2)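 PAM212 cells were seeded about 5 × 10^4/well, grown 48 h, PBS-washed and incubated 4 h with drug at 0.01, 0.1 or 1 mM. Blue light (peak 420 nm) was delivered at 2.5 J/cm², although the methods section states 1.25 J/cm². Medium was then replaced and cells kept 24 h. MTT 1 mg/mL for 3 h, DMSO, A570; survival as % of non-irradiated drug-treated controls.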

PAM212 [4] = assay: Drug uptake in mouse PAM212 cells assessed as PpIX production per mg of protein at 1 mM after 4 hrs; assay type: ADME, cell-based; conditions: pam212, 4 h, 1000 µM
Summary of the method: (§3)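 Cells (PAM212; A549 in F12K; Caco-2 in EMEM, 37 °C, 5% CO2) were seeded in 100 mm dishes and grown 48 h at 37 °C. After PBS washing they were incubated 4 h at 37 °C with 0.1 or 1 mM drug, washed, lysed 15 min and scraped, then centrifuged at 1800 g for 10 min. Supernatant PpIX was read by fluorescence (410/635 nm) against a PpIX standard curve and normalized to protein by BCA.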

PAM212 [5] = assay: Drug uptake in mouse PAM212 cells assessed as intracellular 5-aminolaevulinic acid level per mg of protein at 1 mM after 4 hrs; assay type: ADME, cell-based; conditions: pam212, 4 h, 1000 µM
PAM212 [6] = assay: Drug uptake in mouse PAM212 cells assessed as intracellular 5-aminolaevulinic acid level per mg of protein at 0.1 mM after 4 hrs; assay type: ADME, cell-based; conditions: pam212, 4 h, 100 µM
PAM212 [7] = assay: Drug uptake in mouse PAM212 cells assessed as PpIX production per mg of protein at 0.1 mM after 4 hrs; assay type: ADME, cell-based; conditions: pam212, 4 h, 100 µM; summary of the method: as §3
PAM212 [8] = assay: Drug uptake in mouse PAM212 cells assessed as enhanced PpIX fluorescence at 0.1 mM after 4 hrs; assay type: ADME, cell-based; conditions: pam212, 4 h, 100 µM
Summary of the method: (§4)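 PAM212 cells were seeded 5 × 10^4/well, grown 48 h, PBS-washed and incubated with drug at 0.01 or 0.1 mM in serum-free medium for 4 or 6 h. Untreated wells gave background and ALA wells served as reference. Well fluorescence: excitation 410 nm, emission 635 nm, scans 600–750 nm. Mean intensity (arbitrary units) after control subtraction, calibrated against rhodamine B.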

PAM212 [9] = assay: Cytotoxicity against mouse PAM212 cells after 24 hrs in absence of 2.5 J/cm2 blue light by MTT assay; assay type: functional, cell-based
Summary of the method: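 Dark toxicity. PAM212 keratinocytes (RPMI-1640, 10% FCS) were seeded about 5 × 10^4 cells/well and grown 48 h, PBS-washed, then given drug for 4 h without irradiation. Medium was replaced and cells were kept a further 24 h. MTT 1 mg/mL for 3 h, formazan dissolved in DMSO, absorbance at 570 nm.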

PAM212 [10] = assay: Drug uptake in mouse PAM212 cells assessed as enhanced PpIX fluorescence at 0.1 mM after 6 hrs; assay type: ADME, cell-based; conditions: pam212, 6 h, 100 µM; summary of the method: as §4
Caco-2 [11] = assay: Drug uptake in human Caco-2 cells assessed as PpIX production per mg of protein at 1 mM after 4 hrs; assay type: ADME, cell-based; conditions: caco-2, 4 h, 1000 µM; summary of the method: as §3
PAM212 [12] = assay: Drug uptake in mouse PAM212 cells assessed as enhanced PpIX fluorescence at 0.01 mM after 6 hrs; assay type: ADME, cell-based; conditions: pam212, 6 h, 10 µM; summary of the method: as §4
Caco-2 [13] = assay: Drug uptake in human Caco-2 cells assessed as intracellular 5-aminolaevulinic acid level per mg of protein at 1 mM after 4 hrs; assay type: ADME, cell-based; conditions: caco-2, 4 h, 1000 µM
A549 [14] = assay: Drug uptake in human A549 cells assessed as PpIX production per mg of protein at 0.1 mM after 4 hrs; assay type: ADME, cell-based; conditions: a549, 4 h, 100 µM; summary of the method: as §3
A549 [15] = assay: Drug uptake in human A549 cells assessed as intracellular 5-aminolaevulinic acid level per mg of protein at 0.1 mM after 4 hrs; assay type: ADME, cell-based; conditions: a549, 4 h, 100 µM
PAM212 [16] = assay: Drug uptake in mouse PAM212 cells assessed as enhanced PpIX fluorescence at 0.01 mM after 4 hrs; assay type: ADME, cell-based; conditions: pam212, 4 h, 10 µM; summary of the method: as §4
PAM212 [17] = assay: Phototoxicity against mouse PAM212 cells assessed as cell viability at 0.01 mM after 4 hrs irradiated with 2.5 J/cm2 blue light by MTT assay relative to control; assay type: functional, cell-based; summary of the method: as §2

SMILES	CHI [1]	CHI [2]	viability at 100 µM (PAM212 [3])	Drug uptake (PAM212 [4])	Drug uptake (PAM212 [5])	Drug uptake (PAM212 [6])	Drug uptake (PAM212 [7])	Drug uptake (PAM212 [8])	Activity (PAM212 [9])	Drug uptake (PAM212 [10])	Drug uptake (Caco-2 [11])	Drug uptake (PAM212 [12])	Drug uptake (Caco-2 [13])	Drug uptake (A549 [14])	Drug uptake (A549 [15])	Drug uptake (PAM212 [16])	Activity (PAM212 [17])
COC(=O)CCC(=O)CNC(=O)[C@@H]1CCCN1C(C)=O	27.47	18.69															
COC(=O)CCC(=O)CNC(=O)[C@@H](CC(C)C)NC(C)=O	50.76	33.89															
COC(=O)CCC(=O)CNC(=O)[C@H](CCC(=O)O)NC(C)=O	35.01	23.14	3%	276 ng/mg	5.04 µg/mg	1.2 µg/mg	165 ng/mg	Active	inactive	Active							
COC(=O)CCC(=O)CNC(=O)[C@H](CC(C)C)NC(C)=O	50.92	36.67	3%	290 ng/mg	12.2 µg/mg	2.8 µg/mg	276 ng/mg	Active	inactive	Active	612 ng/mg	Active	6.54 µg/mg	5.91 ng/mg	0.2 µg/mg	Active	
COC(=O)CCC(=O)CNC(=O)[C@H](CCCCN)NC(C)=O	13.61	8.48		20.2 ng/mg	3.06 µg/mg	0.68 µg/mg	13.2 ng/mg										
COC(=O)CCC(=O)CNC(=O)[C@H](C)NC(C)=O	17.08	14.18	3%	12.9 ng/mg	3.93 µg/mg	0.88 µg/mg	10.9 ng/mg	Active	inactive			Active				Active	
COC(=O)CCC(=O)CNC(=O)[C@@H](NC(C)=O)C(C)C	41.6	25.64						Active									
COC(=O)CCC(=O)CNC(=O)[C@@H](C)NC(C)=O	17.3	17.3															
COC(=O)CCC(=O)CNC(=O)[C@H](CO)NC(C)=O	36.43	14.61		222 ng/mg	2.17 µg/mg	0.5 µg/mg	33.9 ng/mg										
COC(=O)CCC(=O)CNC(=O)[C@H](Cc1c[nH]c2ccccc12)NC(C)=O	22.08	37.35		38.9 ng/mg	10.3 µg/mg	2.41 µg/mg	26.6 ng/mg				-5.9 ng/mg		8.35 µg/mg	-0.02 ng/mg	0.23 µg/mg		
COC(=O)CCC(=O)CNC(=O)[C@H](NC(C)=O)C(C)C	40.76	24.74															
CC(=O)N[C@@H](Cc1ccccc1)C(=O)NCC(=O)CCC(=O)O[C@@H]1C[C@H](C)CCC1C(C)C (stereo partly drawn)	110.53	53.22						Active								Active	
COC(=O)CCC(=O)CNC(=O)[C@H](Cc1ccc(O)cc1)NC(C)=O	40.73	34.14															
COC(=O)CCC(=O)CNC(=O)CNC(C)=O	18.77	10.31															
NCC(=O)CCC(=O)O [AMINOLEVULINIC ACID]			11%	310 ng/mg	3.41 µg/mg	0.81 µg/mg	108 ng/mg				603 ng/mg		2.66 µg/mg	39.9 ng/mg	0.08 µg/mg		inactive
COCCOCCOC(=O)CCC(=O)CNC(=O)[C@H](Cc1ccccc1)NC(C)=O	58.35	38.88						Active								Active	
COC(=O)CCC(=O)CNC(=O)[C@H](Cc1cnc[nH]1)NC(C)=O	28.89	15.59															
COC(=O)CCC(=O)CNC(=O)[C@H](CCSC)NC(C)=O	41.4	28.89	3%	295 ng/mg	13.2 µg/mg	3.28 µg/mg	315 ng/mg	Active	inactive	Active		Active				Active	Active
CCOC(=O)CCC(=O)CNC(=O)[C@H](Cc1ccccc1)NC(C)=O	57.58	44.01						Active								Active	
COC(=O)CCC(=O)CNC(=O)[C@@H](Cc1c[nH]c2ccccc12)NC(C)=O	22.08	37.32															
CC[C@H](C)[C@H](NC(C)=O)C(=O)NCC(=O)CCC(=O)OC	46.91	37.14		22.3 ng/mg	7.1 µg/mg	1.64 µg/mg	40.2 ng/mg										
COC(=O)CCC(=O)CNC(=O)[C@@H](Cc1ccccc1)NC(C)=O	52.62	37.71		-2.99 ng/mg	4.35 µg/mg	1.07 µg/mg	4.57 ng/mg										
COC(=O)CCC(=O)CNC(=O)[C@H](CC(=O)O)NC(C)=O	24.27	19.62		20.2 ng/mg	1.94 µg/mg	0.41 µg/mg	19.1 ng/mg										
COC(=O)CCC(=O)CNC(=O)[C@H]1CCCN1C(C)=O	27.34	18.7															
COCCOC(=O)CCC(=O)CNC(=O)[C@H](Cc1ccccc1)NC(C)=O	79.03	38.26						Active								Active	
COC(=O)CCC(=O)CNC(=O)[C@H](Cc1ccccc1)NC(C)=O	52.96	34.71	3%	295 ng/mg	13.7 µg/mg	2.9 µg/mg	313 ng/mg	Active	inactive	Active	594 ng/mg	Active	11.9 µg/mg	4.42 ng/mg	0.38 µg/mg	Active	Active
CCCCCCOC(=O)CCC(=O)CNC(=O)[C@H](Cc1ccccc1)NC(C)=O	97.31	56.64	3%	247 ng/mg	18.9 µg/mg	4.14 µg/mg	284 ng/mg	Active			480 ng/mg		14.8 µg/mg	10.1 ng/mg	1.63 µg/mg	Active	Active
